Bioassay records: PubChem BioAssay, several laboratories
MC4R antagonist: human MC4R antagonism in cAMP assay. P32245. inhibition, % at 6.5 µM. MC4R-expressing cells, MTII-stimulated cAMP, LANCE TR-FRET. hit rate 0.48% among 360,000;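 active = inhibition above its plate's cutoff, the mean of tested wells on that plate plus 3 SD, cut at about 29% in these data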
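System: U2OS cells stably expressing human melanocortin 4 receptor (MC4R). Reagent: Melanotan II challenge after compound preincubation. Doses: 6.5 µM. Times: 30-min compound, 1-h challenge, 1-h detection, room temperature. Measured by: TR-FRET with Eu-cAMP and labeled anti-cAMP, 671 nm. Replicates: singlicate.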
EBI2 block: antagonists of human EBI2 receptor. P32249. EBI2 beta-arrestin recruitment, luminescence, 7a,25-OHC stimulated. inhibition, % at 5 µM. hit rate 0.81% among 360,000. AID 651636; in the data active = inhibition above about 38%;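 also: enzyme fragment complementation signal reports receptor beta-arrestin coupling in cells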
MC4R barr agon: human MC4R agonism via beta-arrestin | P32245 | hit rate 0.98% among 360,000 | activation, % at 8.9 µM | U2OS MC4R beta-arrestin complementation, luminescence; percent of melanotan II response, DMSO zero | AID 540308;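 active = activation above a per-plate cutoff, the mean activation of sample wells on that plate plus 3 SD, cut at about 8% in these data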
m5-HT2A agonist: mouse HTR2A agonism via beta-arrestin recruitment. P35363. CHO-K1 mHTR2A beta-arrestin complementation, luminescence; percent of 30 µM serotonin response. activation, % at 7.6 µM. hit rate 0.66% among 360,000. AID 624169;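 active = activation above a run cutoff, the mean activation of all tested compounds plus 3 SD, cut at about 14% in these data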
Target sequence (P35363 whole entry, looked up): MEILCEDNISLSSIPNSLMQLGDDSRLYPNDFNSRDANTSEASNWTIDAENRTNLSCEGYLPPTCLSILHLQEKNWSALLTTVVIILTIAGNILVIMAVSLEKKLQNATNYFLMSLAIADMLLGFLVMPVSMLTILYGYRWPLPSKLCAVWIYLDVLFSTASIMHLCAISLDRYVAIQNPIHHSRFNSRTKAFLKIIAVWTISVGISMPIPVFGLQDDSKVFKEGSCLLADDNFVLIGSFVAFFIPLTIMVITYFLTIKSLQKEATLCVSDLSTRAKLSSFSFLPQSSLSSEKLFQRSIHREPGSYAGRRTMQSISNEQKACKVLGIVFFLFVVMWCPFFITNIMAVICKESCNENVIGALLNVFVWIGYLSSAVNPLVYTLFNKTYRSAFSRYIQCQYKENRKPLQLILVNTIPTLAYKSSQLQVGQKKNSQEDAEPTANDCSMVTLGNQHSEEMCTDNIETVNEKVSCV
EBI2 antag conf: EBI2 (human) antagonism, single concentration confirmation. hit rate 29% among 2,400. inhibition, % at 5 µM. EBI2 beta-arrestin luminescence, 7a,25-OHC antagonism. shares compounds with EBI2 block;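 active = inhibition of at least 50%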
EBI2 ag: activates EBI2, counter-screen for EBI2 antagonists. shares compounds with EBI2 block. EBI2-expressing cells, agonist mode, luminescence, 60 min; 0% vehicle, 100% 7α,25-dihydroxycholesterol control. activation, % at 5 µM. 2,400 tested, under 10 active. AID 652000;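 active = activation of at least 50%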
bGal cs: beta-galactosidase inhibition counter-screen | shares compounds with EBI2 block | purified beta-galactosidase, luminescent Galacton Star, 15 min | inhibition, % at 5 µM | hit rate 1% among 2,400;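 active = replicate-average signal at least 3 plate SD below neutral wells, shown as high inhibition, flagging enzyme-inhibiting false positives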;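 also: higher means stronger loss of beta-gal luminescence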
Each line names hits and unclear results; the compound was inactive in the other large screens (follow-up assays come after a bar, where shown). Compounds with a hit are over-represented: about 2.8% of the library has one in this group of screens.

CSCc1ccc(C(=O)NCc2ccccc2)cc1	none
COc1ccc(-n2c(Cc3cccn3C)nnc2SCC(=O)Nc2ccc(C)c(Cl)c2)cc1	EBI2 block 47 | EBI2 antag conf inactive | EBI2 ag inactive | bGal cs inactive
COc1ccc2sc(-c3ccc(N(C)C)cc3)c(C#CC(C)(C)O)c2c1	none
COc1ccc(-n2c(COc3ccccc3)nnc2SCC(N)=O)cc1	EBI2 block 49 | EBI2 antag conf inactive | EBI2 ag inactive | bGal cs inactive
O=C(O)C1CCCCC1C(=O)NCCCc1ccccc1 (configuration not stated)	none
NC(=O)c1cnc(Cc2c[nH]c3ccccc23)c(I)c1	none
CN(C)c1ccc(NC(=O)c2sc(SCC(=O)Nc3nccs3)nc2N)cc1	EBI2 block 52 | EBI2 antag conf inactive | EBI2 ag inactive | bGal cs inactive
FC(F)(F)c1cccc(Cn2cnc(NC(=S)NCCc3ccccc3)n2)c1	EBI2 block 54 | EBI2 antag conf inactive | EBI2 ag inactive | bGal cs inactive
CC(C)C[C@@H](COCc1cccc(C(F)(F)F)c1)N1CCN(C(=O)c2ccc(C(F)(F)F)cc2)CCC1=O	none (no result: MC4R antagonist, MC4R barr agon)
COc1ccc(Cc2nc3ccc(C(=O)N(C)CCCN4CCOCC4)cc3o2)cc1	none
Cc1ccc2c(c1)-c1c(cnn1CC(=O)NC(C)CCc1ccco1)CO2 (configuration not stated)	none
CCOc1ccc(S(=O)(=O)N(C)c2ccc(OCC(=O)NCCc3ccc(OC)cc3)cc2)cc1	EBI2 block 55 | EBI2 antag conf inactive | EBI2 ag inactive | bGal cs inactive
O=C(OCCO)c1c(C2=CCCCC2)oc2c1C(OCCO)CCC2 (configuration not stated)	none (no result: MC4R antagonist, MC4R barr agon)
O=C(NCc1ccc2c(c1)OCO2)C1CCN(S(=O)(=O)c2ccc(Br)s2)CC1	EBI2 block 44 | EBI2 antag conf inactive | EBI2 ag inactive | bGal cs inactive
Cc1cccc(NC(=O)CSCC(=O)N2CCN(C(=O)c3ccco3)CC2)c1	none
O=C(/C=C/c1ccc2c(c1)OCO2)N1CCN(c2ccccc2F)CC1	none
CCOC(=O)N=Nc1c(O)n(C)c2ccccc12	none
COc1ccccc1OCC(=O)NNC(=O)CSC(=S)N1CCCC1	none
Cc1ccc(S(=O)(=O)N2CCN(C(=O)CCc3c[nH]c4ccccc34)CC2)c(C)c1	EBI2 block 47 | EBI2 antag conf inactive | EBI2 ag inactive | bGal cs inactive
CCc1cc2cc(C(=O)N3CCN(c4ccccc4)CC3)sc2s1	EBI2 block 83 | EBI2 antag conf inactive | EBI2 ag inactive | bGal cs inactive
Cc1ccc(/C=N/NC(=O)CN2CCN(S(=O)(=O)c3ccc(Br)cc3)CC2)s1	EBI2 block 69.2 | EBI2 antag conf 51.7 | EBI2 ag inactive | bGal cs inactive
COC(=O)C1=CN(c2ccccc2OC)C(N)=C(C#N)C1c1cccc([N+](=O)[O-])c1 (configuration not stated)	none (no result: MC4R antagonist, MC4R barr agon)
O=C(CSc1ccc(Br)cc1)N1CCN(S(=O)(=O)c2ccccc2)CC1	EBI2 block 90 | EBI2 antag conf 67 | EBI2 ag inactive | bGal cs inactive
O=C1COC(c2ccccc2O)=NN1CCCl	none
O=C(c1ccc(Br)cc1)N1CCN(S(=O)(=O)c2ccccc2)CC1	EBI2 block 47 | EBI2 antag conf inactive | EBI2 ag inactive | bGal cs inactive
CC(=O)Nc1ccc(C(=O)N/C(=C/c2ccccc2)C(=O)Nc2cccc(C(=O)O)c2)cc1	none
CCC(=O)N1CCC1(C)C(=O)Nc1ccc2c(c1)CCN2C(C)=O (configuration not stated)	none
COc1ccc(-c2ccc(C(=O)Nc3cccc(C(F)(F)F)c3)c3occc23)c(C)c1	EBI2 block 43 | EBI2 antag conf inactive | EBI2 ag inactive | bGal cs inactive
Cc1ccccc1N1CC(C(=O)Nc2ccc(S(=O)(=O)NCC3CCCO3)cc2)CC1=O (configuration not stated)	none
CC(OC(=O)c1ccco1)C(=O)NC1CCCCC1 (configuration not stated)	none
